The list is not random: actives were taken first. Their share in the collection is about 1.8%.
STAT3 activator – IL-6 driven STAT3 reporter potentiators, primary screen, U3A cells, luciferase, luminescence, MLSCN library | IL-6 STAT3-luciferase reporter; 100% = signal with IL-6 EC80 alone | activation (% of control), % at 5.6 µM | 0.91% of 190,000 active | AID 871, 2007;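 active = activation above the screen-wide mean of compound activation plus 3 SD, cut at about 130% in these data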;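 note: 0% = background luminescence of wells with medium and substrate only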
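Material: STAT3-luciferase reporter U3A cells; Probe or stimulus: IL-6 (33 ng/mL); Incubation: compound pre-incubation 1 h before IL-6, then 6 h stimulation at 37 °C; Technique: luminescence from STAT3-driven luciferase reporter; Evaluation: % activation versus median of IL-6-stimulated wells; Controls: IL-6-only high control.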
STAT1 blocker – STAT1 signaling inhibitors, primary screen, cell-based, HTS, luciferase reporter; inhibition, % at 5.5 µM; NIH 3T3 STAT1-luciferase reporter, IFN-gamma, luminescence; AID 920, 2007; 0.35% of 200,000 active;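 active = inhibition above a set limit, the mean inhibition across all tested compounds plus 3 SD, cut at about 34% in these data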;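 note: 0% = IFN-gamma with DMSO and 100% = IFN-gamma with 300 µM nifuroxazide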
STAT3 blocker – IL-6 driven STAT3 reporter inhibitors, primary screen, U3A cells, luciferase, luminescence, MLSCN library; IL-6 STAT3-luciferase reporter; host cell line lacks STAT1; inhibition, % at 5.5 µM; 0.89% of 190,000 active; AID 862, 2007;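 active = inhibition above the mean inhibition across all screened compounds plus 3 SD, cut at about 44% in these data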;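 note: 0% = DMSO only wells and 100% = 100 µM nifuroxazide control wells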
PPC-1+TRAIL kill – compounds killing PPC-1 cancer cells with TRAIL present, primary screen, TRAIL potentiator project, ATPLite luminescence, uHTS | PPC-1 cells + TRAIL, ATPLite viability luminescence | 0.41% of 220,000 active | cell killing (% activity), % at 4 µM or 5 µM;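 active = cell killing above 50% in the first pass at 4 µM, then a duplicate retest at 5 µM averaging 50% or more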;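 note: plate controls were cells with TRAIL plus DMSO for no effect and medium-only wells lacking cells for full effect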
C8 TRAIL sens – viability loss with TRAIL in NB7+C8 cells, primary screen, TRAIL sensitizer project, cell-based, ATPlite luminescence; inhibition (viability loss, TRAIL sensitization), % at 10 µM; 1% of 360,000 active;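 active = compounds causing at least 50% loss of cell viability in the single-dose screen, relative to plate controls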
* marks the source's active call; other numbers are inactive results; / = not tested or not shown.

SMILES	STAT3 activator	STAT1 blocker	STAT3 blocker	PPC-1+TRAIL kill	C8 TRAIL sens
COc1cccc(CNc2nc3cc(-c4ccccc4C)sc3c(=O)n2C)c1OC	/	/	/	/	-4.3
CCOc1cc(/C=C/c2cc(C(=O)O)c3ccccc3n2)ccc1OC	109.4	-8.0	-9.9	28.4	58.0*
O=C(CN1C(=O)c2ccccc2S1(=O)=O)c1ccccc1F	/	/	/	/	46.3*
CC(C)CCCCCCCCCCCCC(=O)NCC(=O)NC1C(O)C(O)C(Nc2ncnc3nc[nH]c23)OC1C(O)CO (stereo not given)	/	/	/	/	65.1*
COC(=O)[C@]12CCCCC=C1N(CCC1=CCCCC1)C(=O)[C@H](CC(=O)N1CCC(c3ccccc3)CC1)C2	/	/	/	/	4.2
CCc1n[n+](CC(=O)c2ccccc2)c(N)s1	50.8	59.0*	64.7*	64.9*	58.9*
Cc1c(C(=O)N2CCN(S(=O)(=O)c3ccc(F)cc3)CC2)oc2ccccc12	/	/	/	/	-9.2
O=C(NC1=NCCS1)c1cccs1	104.8	2.0	-1.3	-0.3	44.9*
c1ccc(-c2cn3c(n2)-c2ccccc2C3)cc1	67.8	-16.1	35.9	44.5	68.7*
COC(=O)c1cc(OCC(=O)Nc2ccc3c(c2)CCC3)cc(C(=O)OC)c1	/	/	/	/	94.0*
COc1ccc(S(=O)(=O)N(C)CC(=O)N2CCCCCC2)cc1	/	/	/	/	-14.5
Cc1ccc2c(CC(=O)N(C)c3c(N)n(Cc4ccccc4)c(=O)[nH]c3=O)coc2c1	/	/	/	/	14.3
Cc1cc(=O)[nH]c2nnc(SCC(=O)N3CC(C)OC(C)C3)n12 (stereo not given)	/	/	/	/	-17.0
FC(F)(F)c1cccc(Oc2nc(-c3ccccc3)nnc2C(F)(F)F)c1	108.5	-3.9	1.7	19.4	-3.1
CCN(CC)c1ccc(/C=N/NC(=O)c2ccco2)cc1	80.7	-73.4	24.6	29.7	51.6*
COc1cc(/C=C/c2nc3ccccc3s2)cc(OC)c1O	90.5	-14.7	18.8	12.0	-7.9
COc1cc(/C=C/[N+](=O)[O-])ccc1OCc1cccc(C(=O)O)c1	19.7	89.5*	93.2*	-3.3	/
C[C@@H]1C=C(C(=O)NC2CC2)O[C@H](OCc2ccc(CO)cc2)C1	/	/	/	24.5	3.8
O=C(NCCN1CCOCC1)c1c(O)nc2sccn2c1=O	/	/	/	/	-1.2
CCOC(=O)c1sc(NC(=O)Nc2ccccc2)cc1C	94.7	-100.3	6.2	60.2*	73.2*
COc1ccc(C2=NOC(CNC(=O)c3ccccc3Br)C2)c(OC)c1 (stereo not given)	/	/	/	-17.0	2.8
COc1ccc(C)c2sc(N(CCCN(C)C)C(=O)c3ccc(S(=O)(=O)N4CCc5ccccc5C4)cc3)nc12	/	/	/	/	93.2*
COc1cc(-c2c(C#N)c(N)nc3c2c(C)nn3-c2ccc(C)c(C)c2)cc(OC)c1OC	135.2*	5.8	-34.1	8.0	14.3
Clc1ccc(/C=N/Nc2nnc(-c3ncc[nH]3)c3ccccc23)cc1	116.0	-15.4	-16.9	27.6	54.0*
S=c1nc[nH]c2nc[nH]c12	/	/	/	/	71.0*
SMILES	STAT3 activator	STAT1 blocker	STAT3 blocker	PPC-1+TRAIL kill	C8 TRAIL sens
O=C(O)c1cccc(COc2ccc3c(c2)CCC3)c1	/	/	/	36.3	62.7*
CCCc1ccc(NC(=O)C2CCCN(c3cnccn3)C2)cc1 (stereo not given)	/	/	/	/	13.7
CCOc1ccc(C(=O)Nc2nnc(SCC(=O)NCC3CCCO3)s2)cc1 (stereo not given)	/	/	/	/	92.0*
Cc1ccc(/C(O)=C2\C(=O)C(=O)N(C)C2c2ccccc2[N+](=O)[O-])cc1 (stereo not given)	/	/	/	/	3.3
CCC1CN(C(=O)Nc2ccc(C)cc2)c2cc(C)ccc2O1 (stereo not given)	96.3	-4.2	9.9	-6.0	5.0
CN1OC[C@@H]2CN[C@H](c3ccc(-c4cc5ccccc5o4)cc3)C[C@@H]21	/	/	/	/	86.4*
COc1cccc(C(=O)Oc2ccc3ccc(=O)oc3c2)c1	/	/	/	/	3.3
CCOC(=O)Cc1csc(NC(=S)NC(=O)c2ccc(C)cc2)n1	81.7	9.2	17.4	27.2	81.9*
CC(=O)c1cccc(NC(=O)CCN2C(=O)C3CC=CCC3C2=O)c1 (stereo not given)	/	/	/	/	-2.0
COc1ccc2nc(NC(=O)Nc3ccccc3OC)sc2c1	/	/	/	/	43.7
